The results in this text go back to ChEMBL document CHEMBL1151744, “New analgesics synthetically derived from the paracetamol metabolite N-(4-hydroxyphenyl)-(5Z,8Z,11Z,14Z)-icosatetra-5,8,11,14-enamide” (J Med Chem, 2008).

For data set [1], the target named is T1, Fatty-acid amide hydrolase 1 (Rattus norvegicus) (UniProt P97612).
T1 sequence (whole entry): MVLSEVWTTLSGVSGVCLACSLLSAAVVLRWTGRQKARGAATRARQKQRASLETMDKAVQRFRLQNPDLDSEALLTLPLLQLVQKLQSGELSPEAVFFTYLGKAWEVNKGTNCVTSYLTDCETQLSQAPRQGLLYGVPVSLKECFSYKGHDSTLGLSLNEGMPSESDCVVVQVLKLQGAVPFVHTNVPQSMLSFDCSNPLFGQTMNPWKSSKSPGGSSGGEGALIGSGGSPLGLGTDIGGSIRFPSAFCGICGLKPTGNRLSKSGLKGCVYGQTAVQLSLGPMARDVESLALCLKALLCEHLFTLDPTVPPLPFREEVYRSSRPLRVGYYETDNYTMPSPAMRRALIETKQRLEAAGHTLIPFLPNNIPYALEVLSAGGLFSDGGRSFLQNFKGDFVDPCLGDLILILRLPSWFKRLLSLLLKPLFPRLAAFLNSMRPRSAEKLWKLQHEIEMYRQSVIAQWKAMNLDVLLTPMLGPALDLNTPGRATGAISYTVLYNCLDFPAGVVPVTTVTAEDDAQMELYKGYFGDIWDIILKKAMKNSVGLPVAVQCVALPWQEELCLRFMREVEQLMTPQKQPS
Briefly: Inhibition of FAAH in rat brain membrane assessed as [14C]anandamide hydrolysis at 10 uM by scintillation counting. It counts as cell membranes. The method, boiled down: (§1)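 Enzyme source was a rat brain membrane pellet resuspended in 50 mM Tris-HCl, pH 9.0, 70 µg protein per assay. It was incubated with compound (10 or 50 µM) and [14C]anandamide (10000 cpm) for 30 min at 37 °C. After CHCl3/MeOH (1:1) extraction, [14C]ethanolamine in the aqueous phase was counted by scintillation. Points were run in duplicate.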

The target in data set [2] is T2, Cannabinoid receptor 2 (Homo sapiens, UniProt P34972). Briefly: Displacement of [3H]CP-55940 from human recombinant CB2 receptor expressed in HEK293 cells. It counts as cell-based. The method, boiled down: (§2)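 Membranes were from HEK-293 cells overexpressing human CB1 or CB2, with [3H]CP-55,940 as radioligand (Kd 0.18 nM CB1, 0.31 nM CB2). Test compound (1 nM-10 µM) was incubated 90 min at 30 °C. Displaced radioligand was counted by scintillation. Ki came from IC50 via Cheng-Prusoff, with triplicate points; single-concentration screens were run in duplicate.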
T2 sequence (P34972 whole entry): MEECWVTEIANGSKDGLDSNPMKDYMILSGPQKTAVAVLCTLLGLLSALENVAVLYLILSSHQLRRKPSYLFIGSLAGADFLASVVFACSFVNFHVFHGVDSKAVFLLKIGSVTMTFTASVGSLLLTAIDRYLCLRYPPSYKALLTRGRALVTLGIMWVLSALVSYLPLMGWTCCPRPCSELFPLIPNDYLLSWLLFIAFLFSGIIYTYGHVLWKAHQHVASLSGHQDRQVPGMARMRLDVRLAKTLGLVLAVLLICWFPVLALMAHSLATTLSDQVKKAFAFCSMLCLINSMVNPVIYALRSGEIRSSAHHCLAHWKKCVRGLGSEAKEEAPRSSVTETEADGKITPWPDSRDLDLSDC
On the technique in general: Displacement assays read how much labelled ligand stays bound in the presence of the test substance.

In data set [3] the target is T1, Fatty-acid amide hydrolase 1 (Rattus norvegicus). Kind of data set: Inhibition of FAAH in rat brain membrane assessed as [14C]anandamide hydrolysis at 50 uM by scintillation counting. It counts as cell membranes. The method, boiled down: as §1
For data set [4], the target named is T3, Cannabinoid receptor 1 (Homo sapiens, UniProt P21554). Kind of data set: Displacement of [3H]CP-55940 from human recombinant CB1 receptor expressed in HEK293 cells. The format is cell-based. The method, boiled down:
as §2

The species entered for data set [5] is Mus musculus. Briefly: Toxicity in C57BL/6 mouse assessed as loss of locomotor behavior. It counts as organism-based. Conditions: in vivo.
For data set [6], the target named is T4, Prostaglandin G/H synthase 2 (Homo sapiens) (UniProt P35354).
T4 sequence (whole entry): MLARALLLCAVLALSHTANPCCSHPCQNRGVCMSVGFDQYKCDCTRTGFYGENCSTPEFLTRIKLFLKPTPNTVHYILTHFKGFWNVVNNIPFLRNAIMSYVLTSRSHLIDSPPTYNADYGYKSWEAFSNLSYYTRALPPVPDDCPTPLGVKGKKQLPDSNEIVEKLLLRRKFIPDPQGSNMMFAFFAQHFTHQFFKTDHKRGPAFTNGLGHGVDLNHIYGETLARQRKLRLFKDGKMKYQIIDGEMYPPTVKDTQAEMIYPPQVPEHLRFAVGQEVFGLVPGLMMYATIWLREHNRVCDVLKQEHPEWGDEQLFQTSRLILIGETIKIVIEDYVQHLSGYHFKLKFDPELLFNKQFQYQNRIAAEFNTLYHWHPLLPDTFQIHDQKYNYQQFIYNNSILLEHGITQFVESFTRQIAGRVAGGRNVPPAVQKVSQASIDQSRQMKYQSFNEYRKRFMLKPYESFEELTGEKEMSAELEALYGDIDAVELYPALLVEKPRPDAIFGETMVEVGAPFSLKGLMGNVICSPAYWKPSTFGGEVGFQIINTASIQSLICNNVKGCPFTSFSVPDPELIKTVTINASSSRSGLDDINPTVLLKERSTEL
Briefly: Inhibition of cyclooxygenase 2 in human whole blood assessed as prostaglandin E2 level.

Data set [7] deals with Mus musculus. Briefly: Antinociceptive activity against formalin-induced nociceptive behavior in C57BL/6 mouse assessed as mean licking time at 27.5 mg/kg, ip administered 15 mins prior to formalin challenge measured after 15 to 45 mins relative to control. The format is functional. Conditions: route intraperitoneal. The method, boiled down:
(§3)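 C57BL/6 mice (n = 6-8 per group) were habituated 15-20 min in an observation chamber with mirrors, then given the compound ip at 6 µL/g in PBS/DMSO. Formalin (5%, 20 µL) went into the dorsal left hind paw 15 min later. Licking of the injected paw was summed over 0-10 min (phase 1) and 15-45 min (phase 2) and expressed as % of the vehicle control. Groups were compared by t test.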

The subject of data set [8] is Mus musculus. Briefly: Antinociceptive activity against formalin-induced nociceptive behavior in C57BL/6 mouse assessed as mean licking time at 55 mg/kg, ip administered 15 mins prior to formalin challenge measured after 15 to 45 mins relative to control. Conditions: route intraperitoneal. It counts as functional. The gist of the method:
as §3

In data set [9] the test system is Mus musculus. Briefly: Antinociceptive activity against formalin-induced nociceptive behavior in C57BL/6 mouse assessed as mean licking time lat 27.5 mg/kg, ip administered 15 mins prior to formalin challenge measured upto 10 mins relative to control. The format is functional. Conditions: route intraperitoneal. The gist of the method: as §3
Data set [10] has as its system Mus musculus. Briefly: Antinociceptive activity against formalin-induced nociceptive behavior in C57BL/6 mouse assessed as mean licking time at 275 mg/kg, ip administered 15 mins prior to formalin challenge measured after 15 to 45 mins relative to control. It counts as functional. Conditions: route intraperitoneal. The method, boiled down:
as §3

Data set [11] concerns Mus musculus. Kind of data set: Antinociceptive activity against formalin-induced nociceptive behavior in C57BL/6 mouse assessed as mean licking time at 275 mg/kg, ip administered 15 mins prior to formalin challenge measured upto 10 mins relative to control. The format is functional. Conditions: route intraperitoneal. The method, boiled down:
as §3

Data set [12] concerns the target T2, Cannabinoid receptor 2. Briefly: Displacement of [3H]CP-55940 from human recombinant CB2 receptor expressed in HEK293 cells at 10 uM. It counts as cell-based.
Data set [13] addresses T3, Cannabinoid receptor 1. Kind of data set: Displacement of [3H]CP-55940 from human recombinant CB1 receptor expressed in HEK293 cells at 10 uM. The format is cell-based.
For data set [14], the target named is Prostaglandin G/H synthase 1 (Homo sapiens, UniProt P23219). Kind of data set: Inhibition of cyclooxygenase 1 in human whole blood assessed as thromboxane B2 level. It counts as tissue-based. The gist of the method: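 Fresh whole blood came from a healthy volunteer free of NSAIDs for 2 weeks. 1 mL aliquots received test agent in DMSO and were left to clot for 1 h at 37 °C. Serum TXB2 was measured by GC-MS/MS, in quadruplicate.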
Prostaglandin G/H synthase 1, sequence (P23219 whole entry): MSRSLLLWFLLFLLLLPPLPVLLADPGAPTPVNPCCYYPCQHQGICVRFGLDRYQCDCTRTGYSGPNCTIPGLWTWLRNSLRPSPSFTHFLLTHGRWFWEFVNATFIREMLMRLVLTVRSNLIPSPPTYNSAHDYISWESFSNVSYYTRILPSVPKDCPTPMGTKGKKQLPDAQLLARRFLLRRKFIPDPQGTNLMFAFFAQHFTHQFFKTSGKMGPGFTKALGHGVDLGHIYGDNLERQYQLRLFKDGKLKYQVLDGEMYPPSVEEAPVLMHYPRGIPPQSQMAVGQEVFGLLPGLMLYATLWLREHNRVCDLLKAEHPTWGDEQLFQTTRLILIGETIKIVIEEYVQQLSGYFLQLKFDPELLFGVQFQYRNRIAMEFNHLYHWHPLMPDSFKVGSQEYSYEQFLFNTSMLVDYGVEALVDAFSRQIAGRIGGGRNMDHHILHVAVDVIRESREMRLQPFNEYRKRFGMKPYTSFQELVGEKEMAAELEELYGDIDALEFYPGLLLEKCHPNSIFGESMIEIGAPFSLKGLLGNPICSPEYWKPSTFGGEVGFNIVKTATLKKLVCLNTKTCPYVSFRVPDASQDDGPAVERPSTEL

Data set [15] deals with Mus musculus. Kind of data set: Antinociceptive activity against formalin-induced nociceptive behavior in C57BL/6 mouse assessed as mean licking time at 55 mg/kg, ip administered 15 mins prior to formalin challenge measured upto 10 mins relative to control. It counts as functional. The conditions noted are these: route intraperitoneal. The gist of the method:
as §3

Data set [16] has as its target T5, Prostaglandin G/H synthase 2 (Homo sapiens, UniProt P35354).
T5 sequence (P35354 whole entry): T4 sequence (whole entry)
Briefly: Inhibition of cyclooxygenase 2 in human whole blood assessed as prostaglandin E2 level.

Data set [17] has as its system Mus musculus. Briefly: Antinociceptive activity against formalin-induced nociceptive behavior in C57BL/6 mouse assessed as mean licking time at 5 mg/kg, ip administered 15 mins prior to formalin challenge measured after 15 to 45 mins relative to control. It counts as functional. The conditions noted are these: route intraperitoneal. The gist of the method: as §3

Data set [18] relates to Mus musculus. Briefly: Antinociceptive activity against formalin-induced nociceptive behavior in C57BL/6 mouse assessed as mean licking time at 10 mg/kg, ip administered 15 mins prior to formalin challenge measured upto 10 mins relative to control. It counts as functional. The conditions noted are these: route intraperitoneal. The gist of the method: as §3
Data set [19] has as its target T4, Prostaglandin G/H synthase 2 (Homo sapiens). Kind of data set: Inhibition of human recombinant cyclooxygenase 2 assessed as prostaglandin F2alpha level at 10 uM by enzyme immunoassay relative to control. The gist of the method: (§4)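 Isolated ovine COX-1 or human recombinant COX-2 was incubated with compound at 1 or 10 µM for 10 min at 37 °C. Buffer was 0.1 M Tris-HCl pH 8.0 with 5 mM EDTA and 2 mM phenol. PGH2 formed was reduced to PGF2α with stannous chloride for quantification. Ketoprofen (10 µM) served as reference; values are means of four experiments.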

Data set [20] has as its target T6, Prostaglandin G/H synthase 1 (Ovis aries) (UniProt P05979).
T6 sequence (whole entry): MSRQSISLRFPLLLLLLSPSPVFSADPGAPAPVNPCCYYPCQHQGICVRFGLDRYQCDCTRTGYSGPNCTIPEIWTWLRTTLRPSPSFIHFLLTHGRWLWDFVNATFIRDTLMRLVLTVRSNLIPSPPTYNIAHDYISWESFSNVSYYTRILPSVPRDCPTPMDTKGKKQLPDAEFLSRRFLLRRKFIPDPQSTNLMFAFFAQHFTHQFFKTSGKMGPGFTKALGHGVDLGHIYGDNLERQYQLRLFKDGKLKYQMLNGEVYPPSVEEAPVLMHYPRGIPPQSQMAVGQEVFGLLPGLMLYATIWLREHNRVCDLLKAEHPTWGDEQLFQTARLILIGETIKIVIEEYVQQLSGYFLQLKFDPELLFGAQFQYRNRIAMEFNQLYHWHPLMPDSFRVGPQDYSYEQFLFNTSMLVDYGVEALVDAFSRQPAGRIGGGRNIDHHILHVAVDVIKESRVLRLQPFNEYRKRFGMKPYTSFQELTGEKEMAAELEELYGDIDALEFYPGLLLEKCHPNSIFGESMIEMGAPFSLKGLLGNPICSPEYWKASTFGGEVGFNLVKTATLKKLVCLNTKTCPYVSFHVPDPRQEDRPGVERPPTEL
Briefly: Inhibition of ovine cyclooxygenase 1 assessed as prostaglandin F2alpha level at 10 uM by enzyme immunoassay relative to control. The gist of the method:
as §4

Data set [21] has as its system Mus musculus. Briefly: Antinociceptive activity against formalin-induced nociceptive behavior in C57BL/6 mouse assessed as mean licking time at 50 mg/kg, ip administered 15 mins prior to formalin challenge measured after 15 to 45 mins relative to control. The format is functional. The conditions noted are these: route intraperitoneal. The method, boiled down: as §3

The target in data set [22] is T6, Prostaglandin G/H synthase 1 (Ovis aries). Kind of data set: Inhibition of ovine cyclooxygenase 1 assessed as prostaglandin F2alpha level at 1 uM by enzyme immunoassay relative to control. The gist of the method: as §4
Data set [23] has as its system Mus musculus. Kind of data set: Antinociceptive activity against formalin-induced nociceptive behavior in C57BL/6 mouse assessed as mean licking time at 5 mg/kg, ip administered 15 mins prior to formalin challenge measured upto 10 mins relative to control. The format is functional. The conditions noted are these: route intraperitoneal. The gist of the method:
as §3

Data set [24] concerns Mus musculus. Kind of data set: Antinociceptive activity against formalin-induced nociceptive behavior in C57BL/6 mouse assessed as mean licking time at 50 mg/kg, ip administered 15 mins prior to formalin challenge measured upto 10 mins relative to control. Conditions: route intraperitoneal. It counts as functional. The method, boiled down: as §3
Data set [25] deals with Mus musculus. Kind of data set: Antinociceptive activity against formalin-induced nociceptive behavior in C57BL/6 mouse assessed as mean licking time at 10 mg/kg, ip administered 15 mins prior to formalin challenge measured after 15 to 45 mins relative to control. Conditions: route intraperitoneal. It counts as functional. The method, boiled down: as §3
The target of data set [26] is T4, Prostaglandin G/H synthase 2 (Homo sapiens). Kind of data set: Inhibition of human recombinant cyclooxygenase 2 assessed as prostaglandin F2alpha level at 1 uM by enzyme immunoassay relative to control. The gist of the method: as §4

Calls of active or inactive are those of the source. The rule behind the calls is not given here.

T3 sequence (P21554 whole entry): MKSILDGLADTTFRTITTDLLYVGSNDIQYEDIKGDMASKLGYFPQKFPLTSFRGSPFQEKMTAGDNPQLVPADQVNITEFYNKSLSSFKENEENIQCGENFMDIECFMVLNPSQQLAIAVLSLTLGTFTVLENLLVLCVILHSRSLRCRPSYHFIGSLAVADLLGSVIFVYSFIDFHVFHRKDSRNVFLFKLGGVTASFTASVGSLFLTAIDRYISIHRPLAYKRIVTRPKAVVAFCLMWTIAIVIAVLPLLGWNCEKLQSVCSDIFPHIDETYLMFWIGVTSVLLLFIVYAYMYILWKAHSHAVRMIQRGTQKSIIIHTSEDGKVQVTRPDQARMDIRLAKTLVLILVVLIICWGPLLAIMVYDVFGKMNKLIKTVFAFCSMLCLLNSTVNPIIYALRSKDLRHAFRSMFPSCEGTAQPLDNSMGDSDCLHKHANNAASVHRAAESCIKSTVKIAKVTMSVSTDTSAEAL

As a reminder, the inhibition is the percentage by which the read-out fell short of the control. By Ki is commonly meant the equilibrium dissociation constant of an inhibitor or competing ligand from its target. For `CCCCC/C=C\C/C=C\C/C=C\C/C=C\CCCC(=O)Nc1ccc2[nH]ncc2c1`, the inhibition in data set [1] is 1%; in [3], 2%. For the same compound, the Ki stood at 1 µM in data set [2] and 0.3 µM in data set [4].
For the compound `CC(=O)NCc1ccc(O)cc1`, the Activity result in data set [5] is reported as “Non-toxic”; in [7], 97%; in data set [8], 71%; in data set [9], 227%; in data set [10], 37%; in data set [11] it was 50%. For the same compound, the Activity in data set [12] turned out to be 7%; in data set [13] it was 5%; in data set [15], 128%. Also, the result in [6] and in data set [14] was inactive. The inhibition in data set [3] stood at 4%.
Turning to `CCCCC/C=C\C/C=C\C/C=C\C/C=C\CCCC(=O)Nc1ccc(O)cc1`, the inhibition in data set [1] was determined as 15%; in data set [3] it was 55%. Besides, the Ki in [2] came out at 1.3 µM; in data set [4], 1.5 µM.
By IC50 is commonly meant the concentration that gives 50% inhibition. Regarding `CC(=O)Nc1ccc2[nH]ncc2c1`, the Activity result in data set [5] was “Non-toxic”; in data set [17], 94%; in data set [18] it was 142%; in data set [12], 12%; in [21], 38%; in data set [13], 1%. Further, the figures for the Activity in data set [23], in data set [24] and in data set [25] were 105%, 29% and 73%, respectively. For the same compound, in data set [16], the IC50 came out at 107 µM. Further, the inhibition in data set [19] came to 70%; in [20], 92%; in data set [22], 97%; in data set [3], 4%; in data set [26], 80%. For the same compound, the result in data set [14] was inactive.
